ZTA counter: counter-screen for EBNA-1 inhibitors: inhibitors of Epstein-Barr virus ZTA; P03206; 320,000 compounds, 0.15% hits; ZTA-DNA binding, fluorescence polarization; inhibition, % at 11 µM; in the data active = inhibition above about 33%
core dimer inh: HCV core protein dimerization inhibition; TR-FRET GST/Flag-core106 dimerization, 1536-well; inhibition, % at 5 µM; 300,000 compounds, 0.33% hits;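 active = inhibition above the mean of all tested compounds plus 3 SD, set per screening campaign, cut at about 45% in these data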
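Assay system: GST-tagged and Flag-tagged HCV core protein residues 1-106 / Times: compound-protein-antibody incubation 4 h at 22.5 °C / Signal: time-resolved FRET, ex 340 nm, em 617 and 671 nm / Evaluation: % inhibition based on acceptor/donor emission ratio / Benchmarks: wells lacking GST-core106 and wells with excess unlabelled core106 / Repeats: singlicate, one well per compound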
EBNA-1 inhibitor: blocks EBNA-1 binding to DNA. EBNA-1 DNA binding, fluorescence polarization. inhibition, % at 14.8 µM. 300,000 compounds, 0.34% hits. AID 1950; in the data active = inhibition above about 28%
EBV gp42 inh: EBV gp42 inhibition; Q1HVG2; Fluorescence polarization binding assay, mP read-out; inhibition, % (tested at 21.74 µM); 220,000 compounds, 0.42% hits; AID 1085; in the data active = inhibition above about 50%
Target sequence (Q1HVG2 whole entry, looked up): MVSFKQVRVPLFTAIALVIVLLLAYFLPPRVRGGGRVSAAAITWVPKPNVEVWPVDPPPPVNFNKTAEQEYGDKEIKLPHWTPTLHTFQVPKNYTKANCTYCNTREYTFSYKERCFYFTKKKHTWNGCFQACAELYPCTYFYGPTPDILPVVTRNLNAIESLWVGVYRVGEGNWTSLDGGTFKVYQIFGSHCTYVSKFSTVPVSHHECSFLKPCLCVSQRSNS
GPR7 antag: antagonists of human GPR7 (neuropeptides B/W receptor 1); P48145; GPR7-expressing cells, fluorescence antagonist assay; inhibition, % at 4.4 µM; 290,000 compounds, 1.1% hits; in the data active = inhibition above about 16%, passing the limit was not always enough;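 note: cells stimulated with the agonist NPW; 0% = agonist with vehicle and 100% = vehicle without agonist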
Target sequence (P48145 whole entry, looked up): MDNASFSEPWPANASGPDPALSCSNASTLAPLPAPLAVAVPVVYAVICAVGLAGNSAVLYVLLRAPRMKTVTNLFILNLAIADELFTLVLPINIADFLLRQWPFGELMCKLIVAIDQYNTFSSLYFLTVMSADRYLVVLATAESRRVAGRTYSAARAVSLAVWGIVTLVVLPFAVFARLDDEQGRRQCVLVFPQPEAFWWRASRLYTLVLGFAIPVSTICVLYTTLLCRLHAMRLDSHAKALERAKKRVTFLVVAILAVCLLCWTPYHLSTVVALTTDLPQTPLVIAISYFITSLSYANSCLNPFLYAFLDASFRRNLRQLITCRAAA
HCV NS3 hel inh: blocks Hepatitis C virus NS3 helicase unwinding; 290,000 compounds, 0.56% hits; NS3 helicase DNA unwinding, Cy5 molecular beacon fluorescence; inhibition, % at 10.9 µM;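 active = inhibition above the mean of all tested compounds plus 3 SD, set per campaign, cut at about 35% in these data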;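 note: 0% = DMSO wells and 100% = thioflavine S control wells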
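Material: hepatitis C virus NS3 helicase domain fragment enzyme; measured by: Cy5 fluorescence, 0 and 60 min reads; control set: DMSO and thioflavine S; incubation: 60 min unwinding reaction at 25 °C after ATP addition; read-out basis: % inhibition from 60/0 min fluorescence ratio, DMSO 0%, thioflavine S 100%; repeats: singlicate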
GPR7 antag conf: confirmation of human GPR7 antagonists; GPR7-expressing cells, calcium fluorescence antagonist mode; shares compounds with GPR7 antag; inhibition, % at 4.4 µM; 2,400 compounds, 52% hits; in the data active = inhibition above about 24%;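 note: stimulated with the GPR7 agonist NPW; 0% = agonist plus vehicle and 100% = vehicle alone without agonist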
MCHR1 antagonist: counter-screen for GPR7 antagonists: antagonists of human MCHR1; shares compounds with GPR7 antag; MCHR1-expressing cells, fluorescence antagonist assay; inhibition, % at 4.4 µM; 2,400 compounds, 62% hits; in the data active = inhibition above about 22%;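 note: 0% = vehicle with agonist and 100% = vehicle without agonist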
* hit, by the source's call; nt = not tested or not shown. The list is not random: actives were taken first. Their share in the collection is about 2.3%.

SMILES	ZTA counter	core dimer inh	EBNA-1 inhibitor	EBV gp42 inh	GPR7 antag	HCV NS3 hel inh	GPR7 antag conf	MCHR1 antagonist
COc1ccc(CSc2nnnn2-c2ccc(C(N)=O)cc2)cc1[N+](=O)[O-]	10.6	-11.2	-1.5	nt	36.1*	-7.6	6.6	38.9*
CNC(=O)COc1coc(CN2CCN(c3ccccc3OC)CC2)cc1=O	13.4	0.3	-4.0	nt	-11.4	5.3	nt	nt
O=C(Nc1cccc(CNCCc2c[nH]c3ccccc23)c1)c1ccccc1Cl	-2.7	8.4	3.4	nt	46.5*	-74.2	54.4*	51.2*
CCCCn1c2c(c(=N)c3c1CCC3)CCC2	7.3	1.5	0.1	-64.1	8.9	6.3	nt	nt
Cc1ccccc1NC(=O)C(C)OC(=O)c1ccccc1C(=O)N(C)c1ccccc1 (centres undefined)	-6.6	-1.8	0.0	nt	nt	nt	nt	nt
CN(C)S(=O)(=O)Oc1ccsc1C(=O)Nc1ccc(Cl)c(Cl)c1	-20.6	-3.3	-13.5	3.0	27.8*	-5.5	21.4	58.1*
Cc1ccc(N(C(=O)c2ccco2)C(C(=O)NC2CCCC2)c2cccnc2)cc1 (centres undefined)	-0.2	-3.8	3.7	nt	-0.2	2.9	nt	nt
CCOC(=O)N1CCC2(CC1)NCCc1c2[nH]c2ccccc12	-6.8	0.0	-12.6	-2.5	-5.0	26.3	nt	nt
Cc1c(NN=C(C#N)C#N)c(=O)n(-c2ccccc2)n1C	0.4	-2.2	-0.8	-27.2	-8.2	-2.9	nt	nt
CCCCNc1cc(C)nc(NCc2ccccc2)n1	0.2	-6.1	1.0	-17.4	43.3*	-71.4	52.8*	80.1*
CS(=O)(=O)N(Cc1ccccc1)c1ccc(C(=O)N2CCN(c3cccc(Cl)c3)CC2)cc1	-6.3	11.2	1.7	-3.0	23.9*	-21.8	36.4*	70.0*
N#Cc1ccc(NC(=O)Nc2ccc(Cl)cc2)cc1	-9.8	-9.7	10.8	-9.8	30.4*	1.8	58.0*	56.9*
CC(C)CNC(=O)c1cc2nc3c(c(C(F)(F)F)n2n1)CCc1ccccc1-3	2.3	11.2	-1.5	-17.7	22.1*	24.9	-3.2	11.4
NCC12CC3CC(C1)CC(c1ccc(Br)cc1)(C3)C2	5.9	1.9	17.6	nt	47.6*	-52.3	28.7*	32.8*
CCC1=NN2C(=N)/C(=C\c3cccn3-c3ccc(Cl)cc3)C(=O)N=C2S1	-7.3	42.4	0.7	12.3	-19.4	4.1	nt	nt
O=[N+]([O-])c1ccc(NC(=S)NCCc2ccc(F)cc2)cc1	-10.1	-4.6	4.7	8.0	32.6*	-15.8	74.8*	66.7*
CC(C)(C)C(=O)OCc1nc(-c2ccc(C(F)(F)F)cc2)cs1	13.1	-0.3	5.4	-3.1	-7.7	0.7	nt	nt
Cc1cccc(C(=O)Nc2ccccc2C(=O)OCC(=O)Nc2ccc(C#N)cc2)c1	0.6	10.1	10.4	-19.4	-6.6	5.8	nt	nt
CN1CCN(c2oc(COc3ccc(-c4ccccc4)cc3)nc2C#N)CC1	-11.1	0.1	-8.1	-0.3	26.8*	-85.2	13.1	40.7*
O=C(Nc1ccccc1)Nc1ccncc1	-1.6	4.8	-5.5	0.1	-6.3	-3.0	nt	nt
Cc1ccc(C(CC(=O)N2CCNCC2)c2ccccc2)c(O)c1C (centres undefined)	-20.6	-4.1	0.7	nt	33.2*	-17.1	22.1	20.6
COc1ccc(C(=O)Nc2ccccc2C(=O)NC(Cc2ccc(O)cc2)C(=O)NNC(=O)c2ccc(C)cc2)cc1 (centres undefined)	-29.7	6.8	-9.1	-18.5	-13.8	0.8	nt	nt
CCN(c1ccccc1)S(=O)(=O)c1cc(C(=O)Nc2cccc(Cl)c2)ccc1F	-4.2	3.8	-0.6	-5.7	26.2*	-7.7	9.5	51.0*
N=c1c(C(=O)NCCc2ccccc2)cc2c(=O)n3ccccc3nc2n1Cc1ccco1	-3.7	25.2	0.2	nt	28.0*	3.7	51.8*	49.5*
CC(Oc1ccc(NC(=O)c2ccco2)cc1)C(=O)N1c2ccccc2CC1C (centres undefined)	-3.2	6.3	16.1	-19.2	35.2*	10.3	13.9	19.1
SMILES	ZTA counter	core dimer inh	EBNA-1 inhibitor	EBV gp42 inh	GPR7 antag	HCV NS3 hel inh	GPR7 antag conf	MCHR1 antagonist
Cc1coc2c1c(C)cc1oc(=O)c(CC(=O)NCCCN3CCCC3=O)c(C)c12	3.7	-0.6	-9.3	nt	-10.9	9.2	nt	nt
O=C(Nc1ccc(Br)cc1)Nc1ccccc1F	-2.9	-0.5	-1.9	1.7	28.2*	1.1	59.1*	65.4*
CCCCn1c(=N)n(CC(O)COc2cccc(C)c2)c2ccccc21 (centres undefined)	3.6	-1.7	15.2	3.7	33.4*	-72.7	36.7*	45.5*
CCCCCn1c(N)c(-c2nc3ccccc3s2)c2c([N+](=O)[O-])nn(CC)c(=O)c21	1.8	9.9	7.3	-14.0	-4.6	1.6	nt	nt
COc1ccc(C(CCNCc2ccc(N(C)C)cc2)C(C)C)cc1 (centres undefined)	-14.7	-0.8	-18.8	-8.8	23.8*	-51.4	21.9	49.6*
COc1ccc(N2CCN(c3oc(COc4ccc(Cl)cc4)nc3C#N)CC2)cc1	0.6	14.3	2.8	-15.0	38.9*	-6.7	40.1*	32.7*
CCS(=O)(=O)c1ncc(Cl)c(C(=O)Nc2ccc(C)cc2)n1	1.8	-9.6	-0.5	nt	53.2*	13.0	52.1*	84.2*
COc1ccccc1CC(=O)N1CCN(c2ccc([N+](=O)[O-])cc2)CC1	3.0	1.1	-2.6	7.4	24.9*	5.4	6.6	35.9*
COc1ccc(C(C(=O)NC2CCCCC2)N(C(=O)c2ccco2)c2ccccc2OC)cc1 (centres undefined)	-9.3	-0.2	0.7	nt	28.6*	-3.1	16.9	14.3
O=C(/C(N=Nc1cccc([N+](=O)[O-])c1)=C(/O)c1ccc(Br)cc1)C(F)(F)F	0.9	0.8	-7.1	1.0	-10.1	3.6	nt	nt
CCOC(=O)Cc1csc(NC(=O)c2ccc(N3CCOCC3)cc2[N+](=O)[O-])n1	-14.8	nt	nt	nt	nt	nt	nt	nt
CCOC(=O)c1ccc(CNC(=O)c2cc(COc3ccccc3SC)on2)o1	-17.1	1.4	-9.7	nt	43.7*	-5.0	13.0	45.5*
O=C(C1CCC(Cn2c(=O)[nH]c3ccccc3c2=O)CC1)N1CCN(c2ccccc2)CC1 (centres undefined)	15.6	4.7	-3.8	-6.9	-1.0	-1.5	nt	nt
CC1CCCN(S(=O)(=O)c2ccc(NC(=O)CNC3CCCC3)cc2)C1 (centres undefined)	-17.9	-9.9	-18.2	nt	-3.6	-4.6	nt	nt
Cc1nn(-c2ccccc2)c(Cl)c1/C=C(\CC(=O)O)c1nc2ccccc2s1	-7.7	20.9	-7.5	-15.0	9.5	30.0	nt	nt
c1ccc(CN2CCN(C3=Nc4cccc5cccc3c45)CC2)cc1	nt	nt	nt	12.7	0.1	-3.0	nt	nt

Screening results deposited in PubChem by several laboratories.
